Experimental findings from ChEMBL document CHEMBL3112507 (Bioorg Med Chem, 2014) are described below.

Experiment [1] deals with T1, Polyunsaturated fatty acid 5-lipoxygenase (Homo sapiens) (UniProt P09917).
T1 sequence (whole entry): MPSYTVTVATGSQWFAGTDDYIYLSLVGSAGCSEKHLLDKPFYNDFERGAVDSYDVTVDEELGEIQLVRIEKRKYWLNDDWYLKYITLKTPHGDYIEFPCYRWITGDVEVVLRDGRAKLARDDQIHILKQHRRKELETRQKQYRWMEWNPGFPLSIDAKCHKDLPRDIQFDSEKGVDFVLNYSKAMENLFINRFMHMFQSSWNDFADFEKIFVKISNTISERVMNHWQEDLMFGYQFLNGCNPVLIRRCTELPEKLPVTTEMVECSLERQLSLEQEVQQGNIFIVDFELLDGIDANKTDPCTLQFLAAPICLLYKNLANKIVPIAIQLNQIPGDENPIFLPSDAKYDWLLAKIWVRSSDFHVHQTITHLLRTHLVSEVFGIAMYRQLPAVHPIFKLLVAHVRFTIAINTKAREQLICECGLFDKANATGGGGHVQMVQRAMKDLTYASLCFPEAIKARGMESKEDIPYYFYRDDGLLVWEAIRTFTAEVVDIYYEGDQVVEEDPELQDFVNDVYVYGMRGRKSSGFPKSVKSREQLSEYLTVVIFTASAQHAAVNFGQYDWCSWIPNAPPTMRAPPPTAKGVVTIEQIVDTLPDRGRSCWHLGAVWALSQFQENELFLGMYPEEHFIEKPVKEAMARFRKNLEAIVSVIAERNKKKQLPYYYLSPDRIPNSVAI
Nature of the experiment: (§1) Inhibition of 5-LOX (unknown origin) by UV-Vis spectrophotometry. The method, boiled down: (§2)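 UV–visible spectral titration of the compounds with 5-LOX. Association constant Ka was obtained from 1/(Af−Aobs) = 1/(Af−Afc) + 1/(Ka[Af−Afc][L]). Ki was calculated as IC50/(1+[L]/Kd) using IC50 values from the enzyme immunoassay.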

The target in experiment [2] is T2, Polyunsaturated fatty acid 5-lipoxygenase (Homo sapiens, UniProt P09917).
T2 sequence (P09917 whole entry): T1 sequence (whole entry)
Described as §1. In short, it runs like this: as §2

Experiment [3] deals with Phospholipase A2 (Homo sapiens) (UniProt P04054). In words: Inhibition of PLA2 (unknown origin) by Ellman's method.
Experiment [4] deals with Prostaglandin G/H synthase 1 (Homo sapiens) (UniProt P23219). In words: Inhibition of COX1 (unknown origin) by EIA.
The target of experiment [5] is T3, Prostaglandin G/H synthase 2 (Homo sapiens) (UniProt P35354).
T3 sequence (whole entry): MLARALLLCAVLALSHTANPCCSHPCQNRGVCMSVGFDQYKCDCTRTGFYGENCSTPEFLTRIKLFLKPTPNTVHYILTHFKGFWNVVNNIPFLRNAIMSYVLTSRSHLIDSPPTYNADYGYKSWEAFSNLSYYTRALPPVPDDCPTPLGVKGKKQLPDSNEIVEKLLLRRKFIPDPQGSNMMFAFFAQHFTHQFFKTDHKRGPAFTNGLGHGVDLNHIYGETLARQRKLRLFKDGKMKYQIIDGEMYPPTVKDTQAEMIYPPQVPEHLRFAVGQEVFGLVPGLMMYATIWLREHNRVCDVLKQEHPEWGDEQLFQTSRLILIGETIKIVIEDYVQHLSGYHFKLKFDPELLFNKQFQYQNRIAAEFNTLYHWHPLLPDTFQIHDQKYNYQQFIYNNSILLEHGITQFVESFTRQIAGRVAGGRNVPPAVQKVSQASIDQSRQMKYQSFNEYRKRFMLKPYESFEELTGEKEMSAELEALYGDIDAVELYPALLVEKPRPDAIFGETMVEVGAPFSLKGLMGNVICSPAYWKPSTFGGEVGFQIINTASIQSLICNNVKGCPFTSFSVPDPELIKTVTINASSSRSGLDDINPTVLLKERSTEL
Nature of the experiment: Inhibition of COX2 (unknown origin) by EIA.

Experiment [6] concerns the target T2, Polyunsaturated fatty acid 5-lipoxygenase. Nature of the experiment: Inhibition of 5-LOX (unknown origin) using arachidonic acid as substrate after 5 mins by EIA. The method, boiled down:
(§3)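 Test compounds dissolved in DMSO at 0.01, 0.1, 1, 10 and 100 µM. Each was added to 5-LOX enzyme in assay buffer, and the reaction was started with arachidonic acid substrate. Plates were shaken 5 min, chromogen was added, shaken 5 min more, then read at 490 nm. Blanks were buffer plus AA; positive controls were enzyme plus AA. Run in duplicate, means with deviation <5% used. Percent inhibition was calculated from lipoxygenase activity; IC50 derived from the concentration series.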

In experiment [7] the target is T1, Polyunsaturated fatty acid 5-lipoxygenase (Homo sapiens). In words: Inhibition of 5-LOX (unknown origin) using arachidonic acid as substrate at 0.01 uM after 5 mins by EIA. In short, it runs like this: as §3
For experiment [8] the target is unchanged. Nature of the experiment: Inhibition of 5-LOX (unknown origin) using arachidonic acid as substrate at 0.1 uM after 5 mins by EIA. In short, it runs like this: as §3
Experiment [9] has the same target. Nature of the experiment: Inhibition of 5-LOX (unknown origin) using arachidonic acid as substrate at 1 uM after 5 mins by EIA. The method, boiled down: as §3
Experiment [10] shares this target. In words: Inhibition of 5-LOX (unknown origin) using arachidonic acid as substrate at 100 uM after 5 mins by EIA. The method, boiled down:
as §3

The target is the same in experiment [11]. Nature of the experiment: Inhibition of 5-LOX (unknown origin) using arachidonic acid as substrate at 10 uM after 5 mins by EIA. In short, it runs like this: as §3

One may read the Ki as the dissociation constant of the complex between target and ligand, obtained from inhibition or displacement. Higher therefore signals lower affinity. The term inhibition denotes the drop in the measured response relative to a control, in per cent. As usually defined, the IC50 is the concentration at which inhibition is half-maximal.

Activity calls are given as the source filed them. The rule behind the calls is not given here.

Chain of Prostaglandin G/H synthase 1 (Homo sapiens) (P23219 whole entry): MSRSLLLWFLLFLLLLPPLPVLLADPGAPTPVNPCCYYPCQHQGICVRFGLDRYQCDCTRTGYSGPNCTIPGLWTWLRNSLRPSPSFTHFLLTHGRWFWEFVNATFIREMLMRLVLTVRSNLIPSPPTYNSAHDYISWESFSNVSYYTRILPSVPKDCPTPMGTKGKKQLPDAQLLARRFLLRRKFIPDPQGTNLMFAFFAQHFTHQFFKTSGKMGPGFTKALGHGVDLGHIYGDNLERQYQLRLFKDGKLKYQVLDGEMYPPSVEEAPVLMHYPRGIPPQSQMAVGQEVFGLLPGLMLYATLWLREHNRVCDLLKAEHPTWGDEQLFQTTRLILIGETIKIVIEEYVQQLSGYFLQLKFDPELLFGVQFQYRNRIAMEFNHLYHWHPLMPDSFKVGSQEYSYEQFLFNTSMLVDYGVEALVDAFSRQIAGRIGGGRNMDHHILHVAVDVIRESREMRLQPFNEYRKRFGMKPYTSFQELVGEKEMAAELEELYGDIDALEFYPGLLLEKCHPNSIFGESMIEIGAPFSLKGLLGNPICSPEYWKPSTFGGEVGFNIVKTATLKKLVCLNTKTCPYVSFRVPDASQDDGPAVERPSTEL
Chain of Phospholipase A2 (Homo sapiens) (P04054 23-148 limits assumed): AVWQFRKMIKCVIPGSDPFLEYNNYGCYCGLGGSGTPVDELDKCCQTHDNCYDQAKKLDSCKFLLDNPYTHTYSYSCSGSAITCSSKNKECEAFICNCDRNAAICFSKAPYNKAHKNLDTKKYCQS

In experiment [1], `Cc1ccc(S(=O)(=O)n2cc(C(=O)C(=O)N3CCC[C@@H]3C(=O)O)c3ccccc32)cc1` showed a Ka of 2.6 ×10⁵ /M. The Ki in experiment [2] was 510 nM. Moreover, the inhibition result in experiment [3], in experiment [4] and in experiment [5] was “inactive” throughout. The IC50 in experiment [6] was 600 nM. Besides, the inhibition in experiment [7] was found to be 27.3%; in experiment [8] it was 45%; in experiment [9], 53.5%; in experiment [10], 74.3%; in experiment [11], 68.8%.

On to `Cc1ccc(S(=O)(=O)n2cc(C(=O)C(=O)N[C@H](Cc3cnc[nH]3)C(=O)O)c3ccccc32)cc1`, for which the Ka in experiment [1] amounted to 3.7 ×10⁴ /M. The Ki in experiment [2] was determined as 2530 nM. Besides, the inhibition entry in experiment [3], in experiment [4] and in [5] was “inactive” in each case. The compound also came in with an IC50 in experiment [6] of 2800 nM. Moreover, the inhibition in [7] is 20%; in experiment [8], 28.5%; in experiment [9], 48.7%; in [10], 64.7%; in experiment [11], 55.5%.

With `COC(=O)[C@@H](Cc1cnc[nH]1)NC(=O)C(=O)c1c[nH]c2ccccc12`, the inhibition entry in experiment [3], in [4] and in experiment [5] was “inactive” throughout. The inhibition in experiment [7] amounted to 30%; in experiment [8], 37.7%; in [9], 40.8%; in [10], 65%; in experiment [11], 45.5%.

On to `Cc1ccc(S(=O)(=O)n2cc(C(=O)C(=O)N[C@H](CCC(=O)O)C(=O)O)c3ccccc32)cc1`, for which the Ka in experiment [1] worked out at 1.1 ×10⁵ /M. Further, in experiment [2], the Ki stood at 95 nM. The inhibition entry in experiment [3], in experiment [4] and in [5] was “inactive” throughout. In addition, half-maximal inhibition in experiment [6] (IC50) was put at 97 nM. For the same compound, the inhibition in experiment [7] amounted to 42%; in [8], 50.5%; in experiment [9], 59.5%; in experiment [10] it was 90.6%; in experiment [11], 87.6%.

As for `CC(C)(C)Sc1c(CC(C)(C)C(=O)O)n(Cc2ccc(Cl)cc2)c2ccc(OCc3ccc4ccccc4n3)cc12` [QUIFLAPON], half-maximal inhibition in [6] (IC50) was put at 1.6 nM.

With `COC(=O)CNC(=O)C(=O)c1c[nH]c2ccccc12`, the inhibition entry in experiment [3], in experiment [4] and in [5] was “inactive” each time. This compound also gave an IC50 in experiment [6] of 3500 nM. In addition, the inhibition in [7] was 40%; in experiment [8], 46.2%; in experiment [9], 47.8%; in experiment [10] it was 70%; in experiment [11], 55.5%.

With `COC(=O)[C@@H](Cc1c[nH]c2ccccc12)NC(=O)C(=O)c1c[nH]c2ccccc12`, the inhibition result in experiment [3], in experiment [4] and in experiment [5] was “inactive” throughout. For the same compound, the inhibition was 35% in experiment [7]; 41.1% in [8]; 43.4% in [9]; 65% in experiment [10]; 49.8% in experiment [11].

On to `COC(=O)CC[C@@H](NC(=O)C(=O)c1c[nH]c2ccccc12)C(=O)OC`, for which the inhibition entry in [3], in [4] and in experiment [5] was “inactive” each time. In addition, the IC50 in experiment [6] amounted to 8330 nM. Also, the inhibition was found to be 36% in experiment [7]; 40% in experiment [8]; 44.8% in [9]; 55% in experiment [10]; 51.2% in [11].

For the compound `COC(=O)[C@H]1CCCN1C(=O)C(=O)c1c[nH]c2ccccc12`, the inhibition entry in [3], in experiment [4] and in [5] was “inactive” in each case. This compound yielded an IC50 in experiment [6] of 5460 nM. The inhibition in experiment [7] was 22.5%; in experiment [8], 25.5%; in [9] it was 40.2%; in [10], 60.6%; in experiment [11] it was 59.8%.
